Most compounds without a hit are left out; they make up all but 2% or so of the library.
HNF4A DNA FP – change in binding of human HNF4 alpha to DNA; activity change, % at 10 µM; AID 1224865; actives 0.3% (n = 360,000); HNF4a-FITC DNA binding, fluorescence polarization, 1 h; P41235; in the data active means activity change above about 30%, passing the limit was not always enough
CSN deneddyl inh – blocks human CSN-mediated cullin deneddylation; Q92905; Purified CSN, SCF-Nedd8-OG deneddylation, fluorescence polarization; inhibition, % at 12.5 µM; actives 0.38% (n = 360,000);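 active means pattern-corrected inhibition above about 35%, with an unprinted fluorescence ratio check between 0.5 and 1.5, limit read from the data, passing the limit was not always enough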;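 further: 0% = enzyme with substrate and 100% = substrate without enzyme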
Target sequence (Q92905 whole entry, looked up, one chain of several): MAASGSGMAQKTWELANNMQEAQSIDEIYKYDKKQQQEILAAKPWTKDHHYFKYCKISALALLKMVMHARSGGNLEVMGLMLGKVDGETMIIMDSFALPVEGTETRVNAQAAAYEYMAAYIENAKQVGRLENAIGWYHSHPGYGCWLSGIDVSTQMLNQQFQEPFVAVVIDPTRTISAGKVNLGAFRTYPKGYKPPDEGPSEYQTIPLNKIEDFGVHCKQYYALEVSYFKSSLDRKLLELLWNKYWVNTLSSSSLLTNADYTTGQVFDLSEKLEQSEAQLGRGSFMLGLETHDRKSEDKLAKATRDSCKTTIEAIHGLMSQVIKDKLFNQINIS
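Assay system: HEK293T-derived human Csn5 enzyme; quantity: 0.24 nM enzyme; medium: Tris/NaCl/DTT buffer, pH 7.5; also added: substrate SCFSkp2-Nedd8OG, 10 nM; doses: 12.5 µM compound; schedule: 90 min reaction at room temperature; signal: FP; read-out: % inhibition of substrate cleavage by Csn5; benchmarks: substrate-only high control, full reaction low control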
TPT1 inhibitor – blocks Candida albicans tRNA 2'-phosphotransferase; recombinant caTPT1, FP RNA substrate dephosphorylation; inhibition, % at 5 µM; actives 0.81% (n = 300,000);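 active means inhibition above the mean of all tested compounds plus 3 SD, set per screening campaign, cut at about 24% in these data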;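 further: plate controls were DMSO alone for no effect and ferristatin control at 100 nM for full effect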
ATG4B inhibitor – ATG4B (human) cysteine protease inhibition; Q9Y4P1; ATG4B cleavage of LC3-PLA2, NBD-HPC fluorescence, 1 h; inhibition, % at 8.33 µM; actives 0.51% (n = 340,000); in the data active means inhibition above about 40%
Rpn11 block – inhibitors of human proteasome Rpn11; human 26S proteasome, Ub4-pepOG fluorescence polarization; 20S core pre-blocked with epoxomicin; inhibition, % at 20 µM; actives 0.59% (n = 360,000); AID 588493;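 active means inhibition at 20 µM, scaled to each plate's controls, above about 33%, limit read from the data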
SENP1 inh – blocks the human SENP1 SUMO protease catalytic domain; actives 0.21% (n = 360,000); Q9P0U3; inhibition, % at 10 µM; AID 624204; recombinant SENP1 catalytic domain, CyPet-SUMO1-YPet FRET cleavage;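 active means inhibition at least 30% at 10 µM, raw YFP signal under a set limit, fluorescence ratio 0.5 to 1.5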;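 further: 0% = enzyme with DMSO and 100% = no enzyme wells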
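Material: hSENP1 catalytic domain, recombinant; medium: Tris pH 8 with BME, BSA, NP40 and catalase; compound: single concentration of 10 µM compound, 0.5% DMSO final; technique: FRET read of cyan and yellow fluorescence; timing: 50 min enzyme reaction, room temperature, light-protected; reagent: SFCypet-SUMO1-SFYpet substrate at 25 nM; control set: no-enzyme low, enzyme-DMSO high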
ATG4B confirm – confirmation of human ATG4B inhibitors; actives 92% (n = 320); AID 504757; shares compounds with ATG4B inhibitor; inhibition, % at 8.33 µM; ATG4B protease fluorescent substrate cleavage assay; in the data active means inhibition above about 39%
PLA2 counter – inhibits human PLA2, flagging false ATG4B inhibitors. shares compounds with ATG4B inhibitor. purified PLA2, NBD-C6-HPC fluorescence, 45 min. inhibition, % at 8.33 µM. actives 66% (n = 1,600). AID 588402; in the data active means inhibition above about 50%
Target sequence (P04054 whole entry, looked up): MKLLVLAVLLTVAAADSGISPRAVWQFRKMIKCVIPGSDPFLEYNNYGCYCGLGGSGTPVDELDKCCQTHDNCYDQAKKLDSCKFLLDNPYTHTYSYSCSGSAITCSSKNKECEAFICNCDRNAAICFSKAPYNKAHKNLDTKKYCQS
* marks the source's active call; other numbers are inactive results.

How did CC1(C(=O)NS(=O)(=O)c2ccc(F)cc2F)CCN1C(=O)CC1CCCC1 (stereo not given) do in these assays?
HNF4A DNA FP: -4; CSN deneddyl inh: 2; Rpn11 block: -8; SENP1 inh: -1

What do the screens show for `O=C(NNC(=S)Nc1ccc(Cl)c(Cl)c1)c1cccc([N+](=O)[O-])c1`?
HNF4A DNA FP: 2; CSN deneddyl inh: 0; TPT1 inhibitor: -4; ATG4B inhibitor: 85*; Rpn11 block: 12; SENP1 inh: 3; PLA2 counter: 91*

How did Cc1c(NC(=O)c2nn(C(C)C)c(=O)c3ccccc23)c(=O)n(-c2ccccc2)n1C do in these assays?
HNF4A DNA FP: 7; CSN deneddyl inh: -7; Rpn11 block: 7; SENP1 inh: 2

How did c1ccc(CSc2nnc(-c3cccs3)n2Cc2ccco2)cc1 do in these assays?
HNF4A DNA FP: 3; CSN deneddyl inh: 2; TPT1 inhibitor: -3; ATG4B inhibitor: 58*; Rpn11 block: -4; SENP1 inh: 1; PLA2 counter: 60*

What do the screens show for `O=C(O)c1cc([N+](=O)[O-])ccc1Nc1ccccc1`?
HNF4A DNA FP: 2; CSN deneddyl inh: -2; TPT1 inhibitor: -5; ATG4B inhibitor: -1; Rpn11 block: -3; SENP1 inh: 0

How did CCCCNS(=O)(=O)c1cccc(NC(=O)[C@@H]2O[C@H](CO)[C@@H](O)[C@H]2O)c1 do in these assays?
HNF4A DNA FP: 3; CSN deneddyl inh: -9; Rpn11 block: 6; SENP1 inh: 1

Results for O=c1c2ccccc2nc(SCc2nnc(-c3ccccc3)o2)n1-c1ccc(F)cc1F ?
HNF4A DNA FP: 1; CSN deneddyl inh: -6; TPT1 inhibitor: -1; ATG4B inhibitor: 62*; Rpn11 block: 6; SENP1 inh: 1; PLA2 counter: 69*

Results for COc1ccc(NC(=O)NC[C@@H]2CC[C@@H](Cc3ccc(-c4ccccc4)cc3)O2)cc1 ?
HNF4A DNA FP: -1; CSN deneddyl inh: 0; ATG4B inhibitor: 40*; Rpn11 block: -2; SENP1 inh: 3; PLA2 counter: 74*

What do the screens show for `COc1ccc(C)cc1S(=O)(=O)N(CC(=O)Nc1cccc([N+](=O)[O-])c1)c1cc(C)cc(C)c1`?
HNF4A DNA FP: 3; CSN deneddyl inh: 1; TPT1 inhibitor: -3; ATG4B inhibitor: 83*; Rpn11 block: 6; SENP1 inh: 1; PLA2 counter: 86*

Results for CSC1=N/C(=C\c2ccc(F)cc2)C(=O)S1 ?
HNF4A DNA FP: -1; CSN deneddyl inh: -2; TPT1 inhibitor: -2; ATG4B inhibitor: 3; Rpn11 block: -8; SENP1 inh: 1

Results for COc1ccccc1OCCNC(=O)CCNS(=O)(=O)c1ccc(C)cc1 ?
HNF4A DNA FP: -1; CSN deneddyl inh: -6; ATG4B inhibitor: -11; Rpn11 block: 7; SENP1 inh: -1

What do the screens show for `CC(N=C1NS(=O)(=O)c2ccccc21)C(=O)NCc1ccncc1` (stereo not given)?
HNF4A DNA FP: -2; CSN deneddyl inh: 0; ATG4B inhibitor: -6; Rpn11 block: 1; SENP1 inh: 0

Results for Cc1ccc(F)c([C@H]2[C@@H]3C=CCC[C@@]3(C)C(=O)N2Cc2ccccc2)c1 ?
HNF4A DNA FP: 2; CSN deneddyl inh: 2; TPT1 inhibitor: -1; ATG4B inhibitor: 23; Rpn11 block: 2; SENP1 inh: 4

Results for Cc1nn(Cc2c(F)c(F)c(F)c(F)c2F)c(C)c1NC(=O)c1ccc(COc2ccc(F)cc2)o1 ?
HNF4A DNA FP: 0; CSN deneddyl inh: -4; TPT1 inhibitor: -2; ATG4B inhibitor: 67*; Rpn11 block: 4; SENP1 inh: 2; PLA2 counter: 68*

Results for Cc1ccc(C(=O)OCC(=O)NC2CCCCC2)cc1S(=O)(=O)N1CCCCC1 ?
HNF4A DNA FP: 1; CSN deneddyl inh: -5; ATG4B inhibitor: -1; Rpn11 block: -3; SENP1 inh: 1

How did Cc1cc(S(=O)(=O)N2CCN(c3ccccc3C)CC2)ccc1F do in these assays?
HNF4A DNA FP: -7; CSN deneddyl inh: 2; TPT1 inhibitor: -5; ATG4B inhibitor: 45*; Rpn11 block: 2; SENP1 inh: -1; PLA2 counter: 52*

Results for COC(=O)c1cccc(NC(=S)NCc2ccc(F)cc2)c1 ?
HNF4A DNA FP: 2; CSN deneddyl inh: -10; TPT1 inhibitor: 0; ATG4B inhibitor: 42*; Rpn11 block: 2; SENP1 inh: 1; PLA2 counter: 50*

What do the screens show for `CCCCN(C=O)c1c(CC)nc2c(OCCOc3ccc(F)cc3)cccn12`?
HNF4A DNA FP: 9; CSN deneddyl inh: 3; Rpn11 block: 12; SENP1 inh: -4

Results for CCOc1ccc(C(=O)Nc2cc(NC(=O)c3ccc(OCC)c(Cl)c3)cc(C(=O)O)c2)cc1Cl ?
HNF4A DNA FP: 0; CSN deneddyl inh: 49*; ATG4B inhibitor: 48*; Rpn11 block: 3; SENP1 inh: -1; PLA2 counter: 60*

Results for CC(=O)Oc1ccc(C(=O)NCCc2ccccc2)cc1 ?
HNF4A DNA FP: 6; CSN deneddyl inh: -13; TPT1 inhibitor: -4; ATG4B inhibitor: 3; Rpn11 block: -2; SENP1 inh: 2

How did Cc1ccc(-n2c(N)c(-c3nc4ccccc4n3C)sc2=S)cc1 do in these assays?
HNF4A DNA FP: 6; CSN deneddyl inh: 4; TPT1 inhibitor: 0; ATG4B inhibitor: 5; Rpn11 block: 10; SENP1 inh: -14

How did Cc1ccc(-n2nnnc2SCC(=O)N2CCc3ccccc3C2)c(C)c1 do in these assays?
HNF4A DNA FP: 2; CSN deneddyl inh: -3; TPT1 inhibitor: -1; ATG4B inhibitor: 44*; Rpn11 block: 5; SENP1 inh: 4; PLA2 counter: 46

What do the screens show for `NC(=O)CSc1nnc(COc2ccccc2)n1CCc1ccccc1`?
HNF4A DNA FP: -2; CSN deneddyl inh: 0; TPT1 inhibitor: -1; ATG4B inhibitor: 54*; Rpn11 block: -2; SENP1 inh: 1; PLA2 counter: 46

How did CCOCCCn1c(SCC(=O)NC2CCCCC2)nc2ccccc2c1=O do in these assays?
HNF4A DNA FP: 0; CSN deneddyl inh: 1; Rpn11 block: 2; SENP1 inh: 3

Results for Oc1ccc(/C=C/c2ccc3ccccc3n2)cc1 ?
HNF4A DNA FP: 5; CSN deneddyl inh: 2; TPT1 inhibitor: -1; ATG4B inhibitor: -23; Rpn11 block: 3; SENP1 inh: 20

Results for Cc1ccc(-c2csc(NC(=O)c3cccc([N+](=O)[O-])c3C(=O)O)n2)cc1 ?
HNF4A DNA FP: -6; CSN deneddyl inh: -3; TPT1 inhibitor: 5; ATG4B inhibitor: 53*; Rpn11 block: 1; SENP1 inh: 3; PLA2 counter: 69*
